Results: ChEMBL document CHEMBL1129387, “Synthesis and biological activity of 1 alpha, 25-dihydroxy-18-norvitamin D3 and 1 alpha, 25-dihydroxy-18,19-dinorvitamin D3” (1996)
“And” between values parts separate entries of the source, which are not always exact repeats. Equal entries are not always repeated.

Tests used:
Rattus norvegicus [1] = species: Rattus norvegicus; test: Support of Serum Calcium Transport mobilization response of Vitamin D-Deficient Rats on a low-calcium diet(amount 130 pmol); type: functional, organism-based
Procedure, shortened: (§1)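 Weanling male rats deficient in vitamin D, held on a low-calcium (0.02% Ca) diet, dosed intraperitoneally each day for 7 days in 0.1 mL of 95:5 propylene glycol/ethanol, with vehicle controls. Serum calcium was measured by automatic titrator 24 h after the last dose as the index of bone calcium mobilization. At least 5 rats/group; mean ± SEM; Student's t-test.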

Rattus norvegicus [2] = species: Rattus norvegicus; test: Serum Calcium Transport mobilization response of Vitamin D-Deficient Rats on a low-calcium diet(amount 500 pmol); type: functional, organism-based; procedure, shortened: as §1
Rattus norvegicus [3] = species: Rattus norvegicus; test: Intestinal Calcium Transport mobilization response of Vitamin D-Deficient Rats on a low-calcium diet(amount 500 pmol); type: functional
Procedure, shortened: (§2)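 Vitamin D-deficient weanling male rats kept on a 0.02% Ca diet. Compound given intraperitoneally daily for 7 days in 0.1 mL of 95:5 propylene glycol/ethanol; controls got vehicle. Killed 24 h after the last dose. Intestinal Ca transport by everted sac (proximal 10 cm), reported as S/M ratio. At least 5 rats/group; mean ± SEM; Student's t-test.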

Rattus norvegicus [4] = species: Rattus norvegicus; test: Support of Intestinal Calcium Transport mobilization response of Vitamin D-Deficient Rats on a low-calcium diet(amount 130 pmol); type: functional; procedure, shortened: as §2
Rattus norvegicus [5] = test: Intestinal Calcium Transport mobilization response of Vitamin D-Deficient Rats to a single Intravenous Injection of D3 (amount 260 pmol); type: functional
Procedure, shortened: (§3)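 Vitamin D-deficient weanling male rats, 3 weeks on a 0.47% Ca diet then 1 week on 0.02% Ca. A single intravenous dose was given in 0.1 mL of 95:5 propylene glycol/ethanol, with vehicle controls. After 24 h, the proximal 10 cm of intestine was taken for everted-sac calcium transport, expressed as serosal:mucosal (S/M) Ca ratio. At least 5 rats/group; mean ± SEM.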

Rattus norvegicus [6] = species: Rattus norvegicus; test: Support of Serum Calcium Transport mobilization response of Vitamin D-Deficient Rats on a low-calcium diet(amount 260 pmol); type: functional, organism-based; procedure, shortened: as §1
Rattus norvegicus [7] = species: Rattus norvegicus; test: Support of Intestinal Calcium Transport mobilization response of Vitamin D-Deficient Rats on a low-calcium diet(amount 260 pmol); type: functional; procedure, shortened: as §2
Rattus norvegicus [8] = test: Bone Calcium mobilization response of Vitamin D-Deficient Rats to a single Intravenous Injection of (amount 260 pmol); type: functional, organism-based
Procedure, shortened: (§4)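 Vitamin D-deficient weanling male rats, 3 weeks on a 0.47% Ca diet then 1 week on 0.02% Ca. A single intravenous dose was given in 0.1 mL of 95:5 propylene glycol/ethanol, with vehicle controls. Serum calcium was measured by automatic titrator 24 h after dosing. The rise in serum Ca on the low-Ca diet is taken as bone calcium mobilization. At least 5 rats/group; mean ± SEM.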

Rattus norvegicus [9] = test: Intestinal Calcium Transport mobilization response of Vitamin D-Deficient Rats to a single Intravenous Injection amount 260 pmol); type: functional; procedure, shortened: as §3
Rattus norvegicus [10] = species: Rattus norvegicus; test: Support of Serum Calcium Transport mobilization response of Vitamin D-Deficient Rats on a low-calcium diet(amount 1300 pmol); type: functional, organism-based; procedure, shortened: as §1
Rattus norvegicus [11] = species: Rattus norvegicus; test: Support of Serum Calcium Transport mobilization response of Vitamin D-Deficient Rats on a low-calcium diet(amount 650 pmol); type: functional, organism-based; procedure, shortened: as §1
Rattus norvegicus [12] = test: Bone Calcium mobilization response of Vitamin D-Deficient Rats to a single Intravenous Injection (amount 260 pmol); type: functional, organism-based; procedure, shortened: as §4
Rattus norvegicus [13] = species: Rattus norvegicus; test: Support of Intestinal Calcium Transport mobilization response of Vitamin D-Deficient Rats on a low-calcium diet(amount 1300 pmol); type: functional; procedure, shortened: as §2
Rattus norvegicus [14] = species: Rattus norvegicus; test: Support of Intestinal Calcium Transport mobilization response of Vitamin D-Deficient Rats on a low-calcium diet(amount 650 pmol); type: functional; procedure, shortened: as §2
Rattus norvegicus [15] = species: Rattus norvegicus; test: Support of Serum Calcium Transport mobilization response of Vitamin D-Deficient Rats on a low-calcium diet(amount 1000 pmol); type: functional, organism-based; procedure, shortened: as §1
Rattus norvegicus [16] = species: Rattus norvegicus; test: Support of Intestinal Calcium Transport mobilization response of Vitamin D-Deficient Rats on a low-calcium diet(amount 1000 pmol); type: functional; procedure, shortened: as §2
Rattus norvegicus [17] = species: Rattus norvegicus; test: Support of Intestinal Calcium Transport mobilization response of Vitamin D-Deficient Rats on a low-calcium diet(amount 500 pmol); type: functional; procedure, shortened: as §2
Rattus norvegicus [18] = species: Rattus norvegicus; test: Support of Serum Calcium Transport mobilization response of Vitamin D-Deficient Rats on a low-calcium diet(amount 500 pmol); type: functional, organism-based; procedure, shortened: as §1

SMILES | Serum Ca2+ (Rattus norvegicus [1]) | Serum Ca2+ (Rattus norvegicus [2]) | Ca2+ transport (Rattus norvegicus [3]) | Ca2+ transport (Rattus norvegicus [4]) | Ca2+ transport (Rattus norvegicus [5]) | Serum Ca2+ (Rattus norvegicus [6]) | Ca2+ transport (Rattus norvegicus [7]) | Serum Ca2+ (Rattus norvegicus [8]) | Ca2+ transport (Rattus norvegicus [9]) | Serum Ca2+ (Rattus norvegicus [10]) | Serum Ca2+ (Rattus norvegicus [11]) | Serum Ca2+ (Rattus norvegicus [12]) | Ca2+ transport (Rattus norvegicus [13]) | Ca2+ transport (Rattus norvegicus [14]) | Serum Ca2+ (Rattus norvegicus [15]) | Ca2+ transport (Rattus norvegicus [16]) | Ca2+ transport (Rattus norvegicus [17]) | Serum Ca2+ (Rattus norvegicus [18])
C=C1/C(=C\C=C2/CCC[C@]3(C)[C@@H]([C@H](C)CCCC(C)(C)O)CC[C@@H]23)C[C@@H](O)C[C@@H]1O [CALCITRIOL] | 5.8 | 5.5 | 5.7 | 6.8 | 5 | 5.4 and 7.1 | 7.6 | 4.8 | – | – | – | – | – | – | – | – | – | –
C=C1/C(=C\C=C2/CCC[C@@H]3C([C@H](C)CCCC(C)(C)O)CC[C@@H]23)C[C@@H](O)C[C@@H]1O (some centres undefined) | – | 5.1 | 4.1 | – | – | – | – | – | 3.9 | 5.6 | 5.2 | 4.4 | 5.5 | 5.4 | – | – | – | –
C[C@H](CCCC(C)(C)O)C1CC[C@H]2/C(=C/C=C3C[C@@H](O)C[C@H](O)C3)CCC[C@H]12 (some centres undefined) | 4.8 | – | – | 3.7 | – | 4.9 | 4.8 | – | – | – | – | – | – | – | 5.5 | 6.9 | 6.2 | 5.6
